Measured values from different studies.

O=C1NC(CF)(CF)C(=O)N1c1ccc(F)c(C(F)(F)F)c1
chromatographic logD (HPLC; pH 7.4): 3

CNS(=O)(=O)c1ccc(Nc2ncc(C(F)(F)F)c([C@H]3CC[C@](C)(O)CC3)n2)c(C)c1
scaled CLint (metabolic stability; human, liver microsomes; 1 µM): < 14 mL/min/kg

COc1ccc2c(c1)CN(C(=O)CCN1CCC(Cc3ccccc3)CC1)CC[S@@+]2[O-]
clearance (male human, plasma; intravenous, 0.01 mg/kg, healthy volunteers): 235 mL/min

Cc1cc(S(=O)(=O)N[C@]2(C)C[C@H](N3CCN(CC4CCN(c5ccc6c(c5F)n(C)c(=O)n6C5CCC(=O)NC5=O)CC4)CC3)C2)ccc1Nc1ncc(C(F)(F)F)c(N2CCC[C@](C)(O)C2)n1 (some centres unmarked)
scaled CLint (metabolic stability; human, liver microsomes; 1 µM): 251 mL/min/kg

CC1(C)NC(=O)N(c2ccc(F)c(OC(F)(F)F)c2)C1=O
chromatographic logD (HPLC; pH 7.4): 2.9

COCC(=O)N1CCC[C@H](C(=O)NCc2nc(-c3ccccc3)cs2)C1
microsomal CLint (metabolic stability; male Sprague-Dawley rat, liver microsomes; 0.5 µM): 19 µL/min/mg

CC1(C)NC(=O)N(c2ccc3c(c2)OC(F)(F)O3)C1=O
chromatographic logD (HPLC; pH 7.4): 2.5

CCOCC(=O)N1CC[C@@H](C)[C@H](C(=O)NCc2nc(-c3ccc(C)nc3)cs2)C1 (racemic)
microsomal CLint (metabolic stability; male Sprague-Dawley rat, liver microsomes; 0.5 µM): 53 µL/min/mg

CCS(=O)(=O)N1CCC2(CC1)NC(=O)N(c1ccc(F)c(C(F)(F)F)c1)C2=O
chromatographic logD (HPLC; pH 7.4): 3.1

CCONC(=O)N1CCC[C@H](C(=O)N[C@H](C)c2nc(-c3ccc(C#N)cc3)cs2)C1
microsomal CLint (metabolic stability; male Sprague-Dawley rat, liver microsomes; 0.5 µM): 29 µL/min/mg

c1cc(-c2ccc3ncnc(Nc4ncco4)c3c2)cc(N2CC3CCC(C2)O3)c1
logD (shake flask; aqueous buffer; pH 7.4): > 3.6

C[C@H](O)c1ccc(NS(=O)(=O)c2ccc(OCC3CCC3)c(Cl)c2)c2nn(C)cc12
hepatocyte CLint (metabolic stability; human, hepatocytes; 1 µM): 167 µL/min/10⁶ cells

Cc1cc(S(=O)(=O)N[C@H]2C[C@H](CN3CCN(c4ccc(C5CCC(=O)NC5=O)c(Cl)c4)CC3)C2)ccc1Nc1ncc(C(F)(F)F)c(N2CCC[C@](C)(O)C2)n1 (some centres unmarked)
scaled CLint (metabolic stability; human, liver microsomes; 1 µM): 21 mL/min/kg

CC1(C)NC(=O)N(c2ccc(F)c(S(C)(=O)=O)c2)C1=O
chromatographic logD (HPLC; pH 7.4): 1.2

Cc1cc(S(=O)(=O)NC2CC(N3CC[C@@H](OC4CN(c5cccc6c5n(C)c(=O)n6C5CCC(=O)NC5=O)C4)[C@H](F)C3)C2)ccc1Nc1ncc(C(F)(F)F)c(N2CCC[C@](C)(O)C2)n1 (some centres unmarked)
scaled CLint (metabolic stability; rat, liver microsomes; 1 µM): 23 mL/min/kg

CC1(C)NC(=O)N(c2ccc(F)c(CC(F)(F)F)c2)C1=O
chromatographic logD (HPLC; pH 7.4): 2.7

c1cc(-c2ccc3ncnc(Nc4ncco4)c3c2)nc(N2CCOCC2)c1
logD (shake flask; aqueous buffer; pH 7.4): 3.1

Cc1cc(S(=O)(=O)NC2CC(N3CCN(CC4CCN(c5ccc6c(c5F)n(C)c(=O)n6C5CCC(=O)NC5=O)CC4)CC3)C2)ccc1Nc1ncc(C(F)(F)F)c(N2CCCC(C)(O)C2)n1 (centres unmarked)
scaled CLint (metabolic stability; human, liver microsomes; 1 µM): 22 mL/min/kg

Cc1ccc(-c2csc(CNC(=O)[C@H]3CCCN(C(=O)[C@H]4CCC(C)(C)O4)[C@H]3C)n2)cn1
microsomal CLint (metabolic stability; male Sprague-Dawley rat, liver microsomes; 0.5 µM): 197 µL/min/mg

CN1CCN(c2cccc(-c3ccc4ncnc(Nc5ccc(Cl)c(Cl)c5)c4c3)c2)CC1
logD (shake flask; aqueous buffer; pH 7.4): > 4.1

CC(C)(N)COCC(=O)N1CCC[C@H](C(=O)NCc2nc(-c3ccc(C(F)(F)F)cc3)cs2)C1
scaled CLint (metabolic stability; male Sprague-Dawley rat, hepatocytes; 0.5 µM): 21 mL/min/kg

Cc1cc(N2C(=O)NC(C)(C)C2=O)cc(C(F)(F)F)n1
chromatographic logD (HPLC; pH 7.4): 2.2

CC(C)C[C@H](NC(=O)[C@H](CC(C)C)NC(=O)[C@H](Cc1c[nH]c2ccccc12)NC(=O)[C@H](CCC(=O)O)NC(=O)[C@@H](NC(=O)[C@H](Cc1ccccc1)NC(=O)[C@H](CCC(=O)O)NC(=O)[C@H](CCCCNC(=O)COCCOCCNC(=O)COCCOCCNC(=O)CC[C@H](NC(=O)CCCCCCCCCCCCCCCCCCC(=O)O)C(=O)O)NC(=O)[C@H](C)NC(=O)[C@H](CCCCN)NC(=O)[C@H](CCCCN)NC(=O)[C@H](CCC(=O)O)NC(=O)[C@H](CC(=O)O)NC(=O)[C@H](CC(C)C)NC(=O)[C@H](Cc1ccc(O)cc1)NC(=O)[C@H](CCCCN)NC(=O)[C@H](CO)NC(=O)[C@H](Cc1ccc(O)cc1)NC(=O)[C@H](CC(=O)O)NC(=O)[C@H](CO)NC(=O)[C@@H](NC(=O)[C@H](Cc1ccccc1)NC(=O)[C@@H](NC(=O)CNC(=O)[C@H](CCC(N)=O)NC(=O)C(C)(C)NC(=O)[C@@H](N)Cc1c[nH]cn1)[C@@H](C)O)[C@@H](C)O)C(C)C)C(=O)N[C@@H](CCC(=O)O)C(=O)NCC(=O)NCC(=O)N1CCC[C@H]1C(=O)N[C@@H](CO)C(=O)N[C@@H](CO)C(=O)NCC(N)=O
CL/F (human, plasma; subcutaneous, 16 mg, multiple doses, patients): 0.5 mL/min

C[C@]1(O)CCCN(c2nc(Nc3ccc(S(=O)(=O)N[C@H]4CC[C@H](CN5CCN(c6ccc(C7CCC(=O)NC7=O)cc6F)CC5)CC4)cc3F)ncc2C(F)(F)F)C1 (some centres unmarked)
scaled CLint (metabolic stability; human, liver microsomes; 1 µM): < 14 mL/min/kg

CC1(C(F)(F)F)NC(=O)N(c2ccc(F)c(C(F)(F)F)c2)C1=O (centres unmarked)
chromatographic logD (HPLC; pH 7.4): 3.5

Cc1cc(S(=O)(=O)NC2CC(N3CCN(CC4CCN(c5ccc(NC6CCC(=O)NC6=O)cc5C)CC4)CC3)C2)ccc1Nc1ncc(C(F)(F)F)c(N2CCC[C@](C)(O)C2)n1 (some centres unmarked)
scaled CLint (metabolic stability; human, liver microsomes; 1 µM): 15 mL/min/kg

NCCOCC(=O)N1CCC[C@H](C(=O)NCc2nc(-c3ccc(C(F)(F)F)cc3)cs2)C1
scaled CLint (metabolic stability; male Sprague-Dawley rat, hepatocytes; 0.5 µM): < 4.2 mL/min/kg

C[C@]1(O)CCCN(c2nc(Nc3ccc(S(=O)(=O)N[C@H]4CC[C@H](CN5CCN(c6ccc(C7CCC(=O)NC7=O)c(F)c6)CC5)CC4)cc3F)ncc2C(F)(F)F)C1 (some centres unmarked)
scaled CLint (metabolic stability; human, liver microsomes; 1 µM): < 14 mL/min/kg

c1coc(Nc2ncnc3ccc(-c4cncc(N5CCOCC5)n4)cc23)n1
logD (shake flask; aqueous buffer; pH 7.4): 3.5
